{"data": "Measured values pooled from the literature", "target": "Interleukin-1 receptor-associated kinase 1 (IRAK1, Homo sapiens, UniProt P51617)", "note": "Each line is one published result; the experiments were not run side by side."}
{"Compound": "CC(C)(C)c1cc(C=C(C#N)C#N)cc(Br)c1O", "observed": "enzyme activity", "mode": "inhibitor", "tested at": "0.5 µM", "quantity": "remaining activity", "value": "105%"}
{"Compound": "Cn1cc(-c2cccc(N3CCc4c(sc5c4CC(C)(C)C5)C3=O)c2CO)cc(Nc2ccncn2)c1=O", "observed": "enzyme activity", "mode": "inhibitor", "tested at": "1 µM", "quantity": "inhibition", "value": "-4%"}
{"Compound": "Nc1ncc(-c2nc(N3CCOCC3)nc(N3CCOCC3)n2)c(C(F)F)n1", "observed": "binding", "technique": "competition with immobilised ligand", "tested at": "10 µM", "quantity": "remaining binding", "value": "50%"}
{"Compound": "COc1cc(Nc2ncc(F)c(Nc3ccc4c(n3)NC(=O)C(C)(C)O4)n2)cc(OC)c1OC", "observed": "binding", "tested at": "10 µM", "quantity": "inhibition", "value": "100%"}
{"Compound": "C#Cc1n[nH]c2c(-c3cn(C(C)c4ccccn4)c(=O)[nH]c3=O)cc(F)cc12 (stereo not drawn)", "observed": "enzyme activity", "mode": "inhibitor", "tested at": "1 µM", "quantity": "inhibition", "value": "11.6%"}
{"Compound": "O=c1[nH]c2ccccc2n1C1CCN(Cc2ccc(-c3[nH]c4cc5ncnc5cc4nc3-c3ccccc3)cc2)CC1", "observed": "cell-free assay", "tested at": "0.5 µM", "quantity": "remaining signal", "value": "109%"}
{"Compound": "COc1ncccc1-c1cnn2ccc(N3CCN(C(=O)OC(C)C)CC3)nc12", "observed": "binding", "technique": "competition with immobilised ligand", "tested at": "1 µM", "quantity": "remaining binding", "value": "80%"}
{"Compound": "N#CC1(c2ccccn2)CCN(Cc2cc(C(=O)O)c(=O)n3ccccc23)CC1", "observed": "cell-free assay", "technique": "competition with immobilised ligand", "tested at": "1 µM", "quantity": "remaining binding", "value": "77%"}
{"Compound": "Cn1cc(-c2cc(F)cc(N3CCn4c(cc5c4CCCC5)C3=O)c2CO)cc(Nc2ccc(N3CCN(C4COC4)CC3)cn2)c1=O", "observed": "enzyme activity", "mode": "inhibitor", "tested at": "0.1 µM", "quantity": "inhibition", "value": "2%"}
{"Compound": "C#Cc1n[nH]c2c(-c3cn([C@@H](C)c4ccccc4)c(=O)[nH]c3=O)cc(F)cc12", "observed": "enzyme activity", "mode": "inhibitor", "tested at": "0.1 µM", "quantity": "inhibition", "value": "-7%"}
{"Compound": "Cc1nn(C)cc1-c1nc2c(N3CCN(Cc4ccc(Cl)cc4)CC3)c(Cl)cnc2[nH]1", "observed": "binding", "technique": "competition with immobilised ligand", "tested at": "1 µM", "quantity": "remaining binding", "value": "56%"}
{"Compound": "Cn1cncc1[C@](O)(COc1ccc(C#N)cc1-c1ccc(OC(F)(F)F)cc1)c1ccc(C#N)cc1", "observed": "cell-free assay", "technique": "competition with immobilised ligand", "tested at": "1 µM", "quantity": "remaining binding", "value": "83%"}
